Dynein transport: inhibitors of GR-EGFP nuclear translocation, primary screen, dynein cargo transport inhibitor project, imaging, high-content, 3617.4 mouse cells. test concentration mostly 20 µM; stimulated with dexamethasone, 1 µM; active compounds read low. z-score, hits read low. 220,000 compounds, 0.47% hits. AID 1381, 2008;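 active = plate z-score of nuclear minus cytoplasmic receptor signal below a set negative limit, without overly bright fluorescence or cell loss, cut at about -3.5 in these data, passing the limit was not always enough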;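 also: z-score of nuclear minus cytoplasmic ring GR-EGFP intensity difference per well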
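medium = tetracycline-free induction medium containing charcoal-stripped FBS | also added = 1.0 µM final dexamethasone stimulus | schedule = 48 h induction, 1 h compound, 30 min dex at 37 °C | technique = fixed, Hoechst-stained cells imaged at 10x for EGFP | measure = GR-EGFP nuclear translocation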
MEKK2 mut-MEK5: MEK5 binding signal on mutant MEKK2 PB1, primary screen, biochemical, multiplex bead flow cytometry, Alexa488-MEK5 | Alexa488-MEK5 binding to MEKK2 mutant | percent response, % at 10 µM | 290,000 compounds, 0.35% hits | AID 1530, 2009; in the data active = percent response above about 24%, passing the limit was not always enough
Beta2AR agonist: beta2AR agonists driving receptor internalization, primary screen, cell-based, FAP fluorogen, flow cytometry; Beta-2 adrenergic receptor (Homo sapiens), P07550; Am2.2-beta2AR cells; response, % (concentration not given with the values); 340,000 compounds, 0.43% hits;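 active = response above a set limit, near 3 SD of response in nonfluorescent compounds, cut at about 42% in these data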
ATG4B inh: ATG4B protease inhibitors, primary screen, biochemical, fluorescence, uHTS; Cysteine protease ATG4B (Homo sapiens), Q9Y4P1; ATG4B cleavage of LC3-PLA2, NBD-HPC fluorescence, 1 h; inhibition, % at 8.33 µM; 340,000 compounds, 0.51% hits; in the data active = inhibition above about 40%
Target sequence (Q9Y4P1 whole entry, looked up): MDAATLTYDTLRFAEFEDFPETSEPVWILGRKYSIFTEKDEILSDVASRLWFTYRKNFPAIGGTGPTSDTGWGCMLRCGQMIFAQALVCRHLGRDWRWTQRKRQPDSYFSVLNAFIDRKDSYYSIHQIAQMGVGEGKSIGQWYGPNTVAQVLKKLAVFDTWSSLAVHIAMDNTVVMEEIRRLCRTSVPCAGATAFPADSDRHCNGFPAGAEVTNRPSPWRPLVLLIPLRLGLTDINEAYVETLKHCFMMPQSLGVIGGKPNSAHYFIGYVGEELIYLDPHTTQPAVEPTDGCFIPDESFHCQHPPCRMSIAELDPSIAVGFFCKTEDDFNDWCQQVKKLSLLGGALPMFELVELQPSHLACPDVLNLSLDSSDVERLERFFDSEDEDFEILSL
MEKK2wt PB1 HTS: modulators of MEK5 binding to wildtype MEKK2, primary screen, biochemical, multiplex bead flow cytometry, Alexa488-MEK5; Mitogen-activated protein kinase kinase kinase 2 (Homo sapiens), Q9Y2U5; Alexa488-MEK5 binding to MEKK2 WT; actives lie on both sides; binding response (% of control), % at 10 µM; 290,000 compounds, 1.1% hits; in the data active = binding response below about 67% or above about 130%
MEKK3 PB1 HTS: modulators of MEKK3-MEK5 PB1 binding, primary screen, biochemical, wildtype MEKK3, multiplex bead flow cytometry, Alexa488-MEK5; bead-based flow cytometry, Alexa488-MEK5 binding to MEKK3; actives lie on both sides; 0 = blocked by unlabeled MEK5, 100 = vehicle; binding response (% of control), % at 10 µM; 290,000 compounds, 1.4% hits; AID 1529, 2009;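 active = binding response more than 3 SD above or below the average of its plate-row segment, actives on both sides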;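 also: Alexa488 bead fluorescence after subtracting the streptavidin-only scavenger bead signal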
MEKK2wt confirm: modulators of MEK5 binding to wildtype MEKK2, confirmation, biochemical, single concentration, multiplex bead flow cytometry. shares compounds with MEKK3 PB1 HTS. 5,900 compounds, 2.4% hits. AID 1892, 2009. binding response (% of control), % at 10 µM. Alexa488-MEK5 binding to MEKK2 WT; actives lie on both sides; in the data active = binding response below about 16% or above about 210%; inactive = in between
MEKK2mut confirm: mutant MEKK2 PB1-MEK5 binding signal retest – biochemical, single concentration, multiplex bead flow cytometry, confirmation. shares compounds with MEKK3 PB1 HTS. Alexa488-MEK5 binding to MEKK2 mutant. percent response, % at 10 µM. 5,900 compounds, 2% hits. AID 1893, 2009; in the data active = percent response mostly above about 71%, no sharp cut-off; inactive = mostly below about 38%;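 also: higher means compound restores mutant binding toward wildtype level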
MEKK3 confirm: MEKK3 wild-type PB1 binding to MEK5, inhibitors, confirmation, biochemical, bead multiplex flow cytometry, single concentration, wildtype. 5,900 compounds, 1.8% hits. binding response (% of control), % at 10 µM. Alexa488-MEK5 binding to MEKK3; active compounds read low. shares compounds with MEKK3 PB1 HTS;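 active = binding response below 72% of control, or above a set upper limit, though filed actives all read lower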;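 also: lower values mean stronger disruption of MEK5 binding to MEKK3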
Hits are given with their value; 0 = inactive; - = not tested or not shown; [ ] = another dose, or the depositor's remark. Only some compounds are listed: those with a hit (about 2.9% of all), similar ones and a draw of the others.

SMILES | Dynein transport | MEKK2 mut-MEK5 | Beta2AR agonist | ATG4B inh | MEKK2wt PB1 HTS | MEKK3 PB1 HTS | MEKK2wt confirm | MEKK2mut confirm | MEKK3 confirm
CCOc1ccc(-c2cc(C)[n+](CCc3ccc(OC)c(OC)c3)c(-c3ccc(OCC)cc3)c2)cc1 | - | 37 | 0 | 0 | 141 | 0 | 0 | 0 | 0
C[N+]12CCC(CC1)C(C#N)(N1CCOCC1)C2 (stereo unspecified) | 0 | 0 | 0 | 0 | 0 | 0 | - | - | -
COc1ccccc1N1C(=O)NC(=O)/C(=C\c2cnn(-c3ccccc3)c2)C1=O | 0 | 0 | 0 | 0 | 0 | 0 | - | - | -
CC(=O)C1CCC2C3CC(O)C4CC(O)CCC4(C)C3CCC12C (stereo unspecified) | - | - | 0 | 0 | - | - | - | - | -
CC(=O)N(C1=NCCCS1)c1ccc(Cl)cc1 | 0 | 0 | 0 | 0 | 0 | 0 | - | - | -
Cc1cccc2c1=NC(=O)/C(=C/c1c(O)[nH]c(=O)[nH]c1=O)C=2 | 0 | 0 | 0 | 0 | 0 | 147 | 0 | 0 | 0
c1ccc2c(CN3CCN(C4CCCCC4)CC3)c[nH]c2c1 | 0 | 44 | 0 | 0 | 168 | 0 | 0 | 0 | 0
COC(=O)C1=C(c2cccc(C#N)c2)C[C@@H]2CC[C@H]1N2C(=O)N1CCOCC1 | - | - | 0 | 0 | - | - | - | - | -
CCc1ccccc1NC(=O)CNC1CCCCC1 | 0 | 0 | 0 | 0 | 0 | 0 | - | - | -
O=C(Cn1c(=O)c(C(F)(F)F)nc2ccccc21)N1CCC2(CC1)OCCO2 | 0 | 0 | 0 | 0 | 0 | 0 | - | - | -
CN1CCC23c4c5ccc(O)c4O[C@@H]2[C@H](O)C=CC3C1C5 (stereo partly specified) | - | - | 0 | 0 | - | - | - | - | -
CC(=O)OC(C)(C)/C=C/C(=O)C(C)(O)C1C(O)CC2(C)C3CC=C4C(CC(O)C(=O)C4(C)C)C3(C)C(=O)CC12C (stereo unspecified) | - | - | 0 | 0 | - | - | - | - | -
CN1CCN(c2ncc(C=O)s2)CC1 | 0 | 0 | 0 | 0 | 0 | 0 | - | - | -
CCOc1ccc(C(C)=O)cc1Cn1ccsc1=N | - | 0 | 0 | 0 | 145 | 0 | - | - | -
COc1ccc(C(C)=O)cc1CC(C(=O)c1ccc(C)cc1)N(C)C (stereo unspecified) | 0 | 0 | 0 | 0 | 0 | 0 | - | - | -
CCOC(=O)[C@]1(C#N)[C@@H]2C=CC(C(N)=O)=CN2[C@@H](C(N)=O)[C@@H]1c1ccc(F)cc1 | 0 | 0 | 0 | 48 | 0 | 0 | - | - | -
CCn1c(O)c(/C=N/N2CCOCC2)c(=O)n(CC)c1=S | 0 | 0 | 0 | 0 | 0 | 143 | 0 | 0 | 0
Cc1ccc2c(c1)C(c1ccccc1)NCC(=O)N2 (stereo unspecified) | 0 | 0 | 0 | 0 | 0 | 74[inhibitor] | 0 | 0 | 0
CCOC(=O)[C@@]1(C#N)[C@@H]2C=CC(C(N)=O)=CN2[C@@H](C(N)=O)[C@@H]1c1cccc(Cl)c1 | 0 | 0 | 0 | 94 | 0 | 0 | - | - | -
O=C1C2CCCN2C(c2cccc(Cl)c2)N1c1ccccn1 (stereo unspecified) | 0 | 0 | 0 | 0 | 0.0[inhibitor] | 0.0[inhibitor] | 0 | 0 | 0
COC(=O)C1=Nc2ccccc2/C1=C\c1c(O)n(C)c(=O)n(C)c1=O | 0 | 0 | 0 | 0 | 55[inhibitor] | 74[inhibitor] | 0 | 0 | 0
Cc1sc2ncnc(N3CCC(C(=O)Nc4ccc(C#N)c(Cl)c4)CC3)c2c1C | - | - | 0 | 0 | - | - | - | - | -

Compound activity deposited in PubChem BioAssay by several laboratories.
